C8 TRAIL sens: sensitizes caspase-8 expressing cells to TRAIL; NB7+C8 cells + TRAIL, ATPlite viability luminescence; inhibition (viability loss, TRAIL sensitization), % at 10 µM; hit rate 1% among 360,000; AID 624354;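 active = compounds causing at least 50% loss of cell viability in the single-dose screen, relative to plate controls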
FLuc inhib CS: inhibits firefly luciferase, flagging false hits in luciferase inhibition screens | inhibition, % at 10 µM | ATPLite firefly luciferase biochemical luminescence, 10 min | hit rate 1.5% among 200,000;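 active = inhibition above about 50% when tested at 10 µM, limit read from the data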
Target sequence (P08659 whole entry, looked up): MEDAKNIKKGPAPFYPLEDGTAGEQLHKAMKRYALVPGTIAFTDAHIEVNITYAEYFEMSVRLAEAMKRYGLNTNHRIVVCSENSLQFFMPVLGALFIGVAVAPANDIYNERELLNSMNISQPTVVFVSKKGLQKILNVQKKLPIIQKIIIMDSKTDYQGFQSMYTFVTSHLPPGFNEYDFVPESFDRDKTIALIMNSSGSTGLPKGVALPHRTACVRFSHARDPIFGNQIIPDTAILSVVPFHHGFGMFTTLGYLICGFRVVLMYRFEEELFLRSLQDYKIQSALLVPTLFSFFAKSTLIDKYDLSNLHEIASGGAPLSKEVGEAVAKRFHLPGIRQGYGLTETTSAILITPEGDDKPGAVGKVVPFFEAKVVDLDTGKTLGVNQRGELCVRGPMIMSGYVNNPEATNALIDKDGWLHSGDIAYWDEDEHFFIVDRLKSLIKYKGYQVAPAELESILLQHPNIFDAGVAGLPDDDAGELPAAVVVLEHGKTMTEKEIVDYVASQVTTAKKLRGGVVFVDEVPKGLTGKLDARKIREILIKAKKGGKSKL
FLuc stim CS: firefly luciferase counter-screen for stimulation assays; P08659; ATPlite luciferase biochemical, luminescence, 10 min; 0 = ATP-free wells, 1 = DMSO control; activation factor at 10 µM; 200,000 tested, under 10 active; AID 1027;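 active = luciferase activation factor, scaled between plate controls, of at least 2 with compound at 10 µM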
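Assay system: Luciferase/luciferin detection reagent, cell-free biochemical luciferase assay / Read-out: luciferase activation / Benchmarks: No-ATP low control, compound-free enzyme-plus-ATP high control / Medium: PBS buffer for ATP / Detection: luminescence measurement of luciferase light output / Schedule: 10 min at ambient temperature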
PPC-1+TRAIL kill: kills PPC-1 cancer cells in the presence of TRAIL; hit rate 0.41% among 220,000; PPC-1 cells + TRAIL, ATPLite viability luminescence; AID 1443; cell killing (% activity), % at 4 µM or 5 µM;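 active = cell killing above 50% in the first pass at 4 µM, then a duplicate retest at 5 µM averaging 50% or more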;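 also: plate controls were cells with TRAIL plus DMSO for no effect and medium-only wells lacking cells for full effect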
An asterisk follows results filed as active; · = no result shown; ! = not active in a repeat. The list is not random: actives were taken first. Their share in the collection is about 1.6%.

SMILES	C8 TRAIL sens	FLuc inhib CS	FLuc stim CS	PPC-1+TRAIL kill
COc1ccc(C(=O)Oc2ccc3c(c2)OCO3)cc1OC	-8	3	1	34
O=C(N/N=C/c1ccc2c(c1)OCO2)c1ccc2c(c1)OCCO2	34	80*	0.2	26
O=C(CSc1nnc(-c2ccc(O)cc2)o1)Nc1cccc(O)c1	48*	·	·	·
COc1cccc2c1C(=O)c1c(O)c3c(c(O)c1C2=O)C[C@@](O)(C(=O)CO)C[C@@H]3OC1CC(N)C(O)C(C)O1 (some centres not stated)	45	·	·	·
COc1cccc(NC(=O)Nc2ccc3nc(C)c(C)nc3c2)c1	3	·	·	·
Cc1cc(C)n(-c2nc(N(c3ccccc3)c3ccccc3)nc(-n3nc(C)cc3C)n2)n1	76*	-4	1	-2
COc1ccc(N(C(=O)c2cnccn2)C(C(=O)NC2CCCCC2)c2ccc(Cl)cc2)cc1 (configuration not stated)	0	·	·	·
Cc1ccc(C(=O)O)cc1NC(=S)NC(=O)c1ccc(-c2ccccc2)cc1	40	86*	0.1	31
Cc1cc2nc(-c3cccnc3SCC(=O)NC3CC3)[nH]c2cc1C	·	70*	0.3	21
Cc1cccc(-c2noc(-c3ccccc3C(=O)NCC3CCCO3)n2)c1 (configuration not stated)	2	15	0.9	-1
O=C(Cn1nc(C(F)F)cc1C1CC1)NCCC1=CCCCC1	-5	7	0.9	44
CN(CCO)c1cc(Sc2nc3ccccc3s2)c2nonc2c1[N+](=O)[O-]	60*	-4	1	9
N#Cc1c(N2C(=O)Nc3ccccc3N2O)sc2c1CCCCCC2	20	56*	0.4	29
CCn1c(C)cs/c1=N\S(=O)(=O)c1ccccc1	-18	·	·	·
COc1ccc(C2(C(=O)c3ccccc3)C(=O)c3ccccc3C2=O)cc1	55*	·	·	26
O=C(N/N=C/c1cccc(F)c1)c1ccc(Cl)cc1	23	58*	0.4	15
Fc1cccc2sc(Nc3nc4cc5c(cc4s3)OCO5)nc12	11	32	0.7	31
CN(/N=C/c1cccnc1)c1cnc2ccccc2n1	31	51*	0.5	10
O=C(Nc1ccccc1)NN(C(=O)CCl)c1ccccc1	97*	·	·	·
O=C(Nc1nc2c(s1)CCCC2)c1cccnc1	9	35	0.6	19
Cc1cc(=O)[nH]c(NN=Cc2cc(Br)ccc2O)n1	-2	·	·	·
Nc1ccc(-c2nc3ccc(N)cc3[nH]2)cc1	8	52*	0.5	8
Cc1ccc2nc(-c3cc(N)cc(N)c3)oc2c1	76*	94*	0.1	28
Cc1ccc(-c2nc3ccc([N+](=O)[O-])cc3[nH]2)cc1	34	61*	0.4	32
O=C(O)c1cccc(CN2C(=O)SC(Nc3cccc4ccccc34)C2=O)c1 (configuration not stated)	-1	58*	0.4	6
SMILES	C8 TRAIL sens	FLuc inhib CS	FLuc stim CS	PPC-1+TRAIL kill
O=[N+]([O-])c1ccccc1/C=C/c1ccc2ccccc2n1	9	·	·	·
CCOC(=O)c1cnc(-n2nc(C)cc2C)nc1N(C)C	50*	80*	0.2	44
N/C(=N\OC(=O)c1ccco1)c1ccc(Br)cc1	3	34	0.7	0
COc1ccc(C=C2OC(=O)C(C(C)=O)=C2O)cc1	84*	·	·	·
COc1ccc(N=Nc2ccc3ccccc3c2)c(O)c1	47	·	·	·
O=C(CSc1nnc(NC(=O)c2c(F)cccc2F)s1)Nc1ccc(F)cc1	5	13	0.9	·
O=C(ONc1ccc(N=NC(=O)c2ccccc2O)cc1)c1ccccc1	30	29	0.7	25
O=c1c2ccccc2cnn1CCOc1ccccc1	38	83*	0.2	43
COc1ccc(OC)c(Nc2nc(N)nc(CCl)n2)c1	92*	·	·	4
Cc1oc(-c2ccc3c(c2)OCCO3)cc1C(=O)NCC(=O)O	1	32	0.7	·
O=C(CCl)N1N=C(c2cccs2)CC1c1ccco1 (configuration not stated)	91*	-5	1	8
O=C(/C=C/c1ccc([N+](=O)[O-])cc1)Nc1cccc(S(=O)(=O)NC2=NCCCCC2)c1	37	·	·	·
CC(=O)Nc1ccc2nc(-c3ccccn3)[nH]c2c1	33	51*	0.5	35
Cc1occc1C(=O)O/N=C(\N)c1ccc(Cl)cc1	87*	·	·	24
CSc1ccc(-c2cc(=O)c3ccccc3o2)cc1	37	35	0.7	33
COc1ccc2c(c1OC)C(=O)N1c3ccccc3C(=O)N(c3ccccc3F)C21 (configuration not stated)	9	-2	1	21
Cc1ccc(S(=O)(=O)N2CCC(C(=O)NCC3CC3)CC2)cc1	5	·	·	·
CCOC(=O)C1=CCN(S(=O)(=O)c2ccc(F)cc2)C1c1ccc(Br)cc1 (configuration not stated)	2	·	·	·
Cc1nc(-c2ccccc2)sc1-c1ccn[nH]1	34	70*	0.3	27
CC(NC(=O)c1cc(-c2cccnc2)nc2ccc(Br)cc12)C1CCCO1 (configuration not stated)	-10	·	·	·
O=C(Nc1ccc(F)c(Cl)c1)c1ccc2c(c1)OCO2	8	·	·	·
COc1ccc(C(C#N)=Cc2cccc(OC)c2OC)cc1	18	·	·	·
CC(=O)Nc1ccc(C(=O)OCC(=O)NC(=O)NC2CCCCC2)cc1	-2	-1	1	30
COc1ccc(N/C=C/C(=O)c2ccc(Cl)cc2)cc1	43	35	0.7	21
CC(=O)Nc1cccc(S(N)(=O)=O)c1C	-5	·	·	9
SMILES	C8 TRAIL sens	FLuc inhib CS	FLuc stim CS	PPC-1+TRAIL kill
CC1CCc2c(nc3sc4c(c3c2N)CCCC4)C1 (configuration not stated)	12	27	0.7	23
OCC1OC(n2cnc3c(=S)nc[nH]c32)CC1O (configuration not stated)	76*	·	·	·
Cc1ccc(C(=O)NNC(=S)NC(=O)c2ccco2)cc1	19	4	1	7
CCOC(=O)Nc1ccc(S(=O)(=O)N2CCOCC2)cc1	-14	0	1	13
CN(C)c1ccnc2c[cH-]cc12.[Fe].c1ccc(-[c-]2[c-](-c3ccccc3)[c-](-c3ccccc3)[c-](-c3ccccc3)[c-]2-c2ccccc2)cc1 (configuration not stated)	89*!	·	·	27
O=C(c1ccoc1)N1CCN(c2cc(-c3ccncc3)nc3cc(-c4cccc(Cl)c4)nn23)CC1	19	·	·	·
COc1ccc(/C=N/NC(=O)CCn2cnc3ccccc32)cc1	-12	·	·	6
CCCCN1C(=O)C2C(C(=O)Nc3cccc(OC)c3)C3C=CC2(O3)C1C(=O)NC1CCCCC1C (configuration not stated)	-24	-7	1.1	7
O=[N+]([O-])c1ccc(O)c(/C=N/NC2=NS(=O)(=O)c3ccccc32)c1	3	69*	0.3	22
O=c1oc2ccccc2cc1-c1csc(Nc2nc3c(F)cccc3s2)n1	53*	9	0.9	-1
C=CCSc1nc2nc(C)cc(C)n2n1	-1	-7	1.1	9
CCOc1ccc(S(=O)(=O)Nc2ccccc2C(=O)N/N=C/c2c(OC)ccc3ccccc23)cc1	-10	-16	1.2	3

Screening data as filed in PubChem BioAssay.
